HIV Env fusion – inhibitors of HIV Env-mediated cell fusion; HeLa-JRFL Env/CEM21 cell fusion, luciferase; inhibition, % at 12.3 µM; 360,000 tested, 1.1% active; AID 651610;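 active = mean replicate inhibition score of at least 50 and every replicate individually at or above 50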;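 note: 0% = plate neutral controls and 100% = maraviroc near 300 nM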
PDI inh – blocks human protein disulfide isomerase activity. inhibition, % at 10 µM. 350,000 tested, 0.052% active. PDI insulin aggregation turbidity, A650, 90 min. P07237;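 active = mean inhibition across replicates of 30% or more, whatever share of single replicates reach that level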
Target sequence (P07237 whole entry, looked up): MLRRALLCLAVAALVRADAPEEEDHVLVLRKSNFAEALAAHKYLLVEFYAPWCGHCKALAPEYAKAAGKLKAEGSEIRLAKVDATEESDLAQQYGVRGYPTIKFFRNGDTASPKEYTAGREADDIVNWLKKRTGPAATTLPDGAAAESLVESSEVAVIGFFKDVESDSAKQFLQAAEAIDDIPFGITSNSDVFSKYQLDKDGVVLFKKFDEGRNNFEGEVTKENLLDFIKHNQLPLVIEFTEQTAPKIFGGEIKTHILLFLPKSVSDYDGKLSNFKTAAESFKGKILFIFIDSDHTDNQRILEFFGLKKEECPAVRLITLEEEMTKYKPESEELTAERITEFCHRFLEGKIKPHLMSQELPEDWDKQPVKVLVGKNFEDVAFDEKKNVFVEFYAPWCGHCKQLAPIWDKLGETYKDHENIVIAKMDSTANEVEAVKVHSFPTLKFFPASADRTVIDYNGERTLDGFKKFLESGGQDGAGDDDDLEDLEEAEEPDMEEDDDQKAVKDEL
GSIS activator – GLuc luminescence reporter in INS-1E cells, primary screen for activators of glucose-dependent secretion of insulin | INS-1E GLuc reporter insulin secretion, 2-3 h | activation, % at 16.6 µM | 370,000 tested, 0.61% active | AID 743287;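 active = lowest replicate activation of at least 40%, so every replicate reaches that level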;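 note: 0% = median of neutral control wells and 100% = median of IBMX positive control wells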
ERp5 inh – blocks human ERp5 reductase activity on insulin; ERp5 insulin aggregation, absorbance 650 nm, 90 min; inhibition, % at 9.99 µM; AID 651711; 350,000 tested, 0.05% active;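 active = mean replicate inhibition above about 25%, with every replicate also reaching it, limit read from the data, passing the limit was not always enough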
FN deposit inh – fibronectin deposition inhibition; 350,000 tested, 0.086% active; AH1F fibroblasts, Alexa488-fibronectin deposition fluorescence, overnight; AID 743247; inhibition, % at 12.6 µM;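 active = mean inhibition across replicates of 30% or more, regardless of how many single replicates reach that level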;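 note: positive control wells lacked labelled fibronectin entirely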
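Test system: AH1F fibroblast monolayer depositing Alexa488-labelled fibronectin into matrix. Input: 10000 cells per well. Technique: fluorescence, ex 485 nm, em 525 nm. Buffer or medium: DMEM plus 2% serum, read in PBS. Timing: 1 h cell adhesion before compound, then overnight fibronectin incubation. Compound: single dose, pinned. Read-out basis: inhibition from reduced deposited-fibronectin fluorescence.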
* hit, by the source's call; ? = inconclusive; nt = no result given; [ ] = another dose, or the depositor's remark. Compounds with a hit are over-represented: about 1.4% of the library has one in this group of screens.

SMILES | HIV Env fusion | PDI inh | GSIS activator | ERp5 inh | FN deposit inh
O=C(Cc1ccccn1)N1[C@@H](CO)[C@@H]2c3ccccc3NC[C@@H]21 | nt | nt | 0 | 0 | 2
Cc1ccccc1COC(=O)c1nn(-c2ccccc2)nc1N | -27 | 1 | -3 | 2 | 31*
CC(C)(C)c1ccc(OCCC(=O)Nc2cccc(S(=O)(=O)N3CCOCC3)c2)cc1 | 75* | -10 | -41 | -4 | nt
COc1cccc(CN2[C@@H]3CNC[C@H]2C3c2ccc(/C=C/c3ccccc3)cc2)c1 (stereo not given in full) | nt | nt | -6 | nt | -10
Nc1ccn(C2OC(CO)C(O)C2O)c(=O)n1 (stereo not given) | nt | nt | nt | 2 | nt
C[C@H](CO)N1C[C@H](C)[C@@H](CN(C)Cc2cccc(F)c2)Oc2ncc(Br)cc2C1=O | -8[16.7 µM] | nt | 0 | 6 | -8
COc1cccc(NC(=O)N[C@@H]2CC[C@H](CC(=O)Nc3ccc(-c4ccccc4)cc3)O[C@@H]2CO)c1 | 2[16.7 µM] | nt | -16 | -4 | 9
CCN1CCN(C(c2cc3cccc(C)c3[nH]c2=O)c2nnnn2Cc2ccccc2)CC1 (stereo not given) | -51 | 11 | nt | nt | 7
O=C(C[C@@H]1C=C[C@H](NC(=O)c2ccncc2)[C@@H](CO)O1)NCC1CC1 | -7[16.7 µM] | nt | 5 | 0 | -12
COc1ccc(CCNc2ccc(S(N)(=O)=O)cn2)cc1 | -1 | -1 | -7 | -4 | 0
CCNc1nc(C)nc2c1oc1ccccc12 | 4 | -7 | 67* | nt | -1
Nn1c(C2CCCCC2)nc2ccccc2c1=O | 10 | -3 | 50* | 0 | 1
Cc1ccccc1C(=O)Nc1sc(C)c(C)c1C(=O)c1ccccc1 | 11 | 0 | nt | nt | nt
CN(c1ccccc1)c1nc(-n2ccnc2)nc(-n2ccnc2)n1 | -76 | -1 | nt | nt | 44*
COc1ccc(C(=O)Nc2ccccc2C(=O)Nc2ccc(C(=O)O)cc2)cc1 | -81 | -9 | -4 | 0 | 2
O=C1OC(CN(Cc2ccccc2)Cc2ccccc2)CN1N=Cc1ccc([N+](=O)[O-])o1 (stereo not given) | 83* | 1 | 4 | 1 | 1
CO[C@H]1CN(C)C(=O)c2cc(NC(=O)Nc3ccc(Cl)cc3)ccc2OC[C@@H](C)N(C)C[C@@H]1C | 8[16.7 µM] | nt | -9 | 1 | 6
Cc1oc2ccc(O)cc2c1C(=O)c1ccc(Br)cc1 | -4 | -7 | 34 | 1 | 34*
COc1ccc(/C(C)=N/Nc2ccc(C(=O)O)cc2)cc1OC | nt | 5 | 63* | nt | nt
COc1ccc(CNC(=O)CN(Cc2ccc(Cl)cc2)S(=O)(=O)c2ccccc2)cc1 | 59* | 4 | nt | nt | 2
Cc1ncc(CSc2nccc(=O)[nH]2)c(CO)c1O | -4 | -4 | 81* | 1 | -1
Oc1c(C(c2ccccc2)N2CCOCC2)ccc2ccccc12 (stereo not given) | 72* | -49 | -2 | -17 | 5
Cc1cccc(NC(=O)Nc2ccccn2)c1C | -24 | -4 | 5 | ? | -13
CC1(C(=O)Nc2cccc(OC(F)(F)F)c2)Cc2c(-c3ccc4c(c3)OCO4)ccnc2O1 (stereo not given) | 20 | 7 | -8 | -5 | 34*
O=C1Nc2cnc(Cl)nc2Nc2ccccc21 | 11 | nt | 87* | 2 | 11
COc1cc2nc(N3CCN(c4cc(C)ccc4C)CC3)nc(N)c2cc1OC | -4 | 22 | 221* | -3 | 4
O=C(N/N=C/c1ccc[nH]1)c1ccc(O)cc1 | 7 | 3 | -19 | -1 | 1

Bioassay records (PubChem BioAssay)
